Key:
[1] = Glucose tolerance test after nasal administration in mice; assay type: in vivo, WT C57BL/6 mice; details: systemic uptake monitored functionally by glucose-tolerance test
How it was run: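 Male C57BL/6 mice (6-9 weeks; Nnt deletion), acclimatized 2 weeks, fasted 18 h, lightly isoflurane-anesthetized. 20 μL of test peptide or its glycolipid conjugate (various concentrations) or saline was dripped slowly into the nasal cavity. After 1 h, glucose 2 g/kg was injected (n = 2 each). Blood glucose was read by glucometer from ~5 μL tail-nick blood at set times, and AUC was calculated.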

furin protease = furin protease (Homo sapiens, UniProt P09958); test: In vitro cleavage by furin protease; assay type: in vitro ADME; details: Figure S1
furin protease, sequence (P09958 108-794): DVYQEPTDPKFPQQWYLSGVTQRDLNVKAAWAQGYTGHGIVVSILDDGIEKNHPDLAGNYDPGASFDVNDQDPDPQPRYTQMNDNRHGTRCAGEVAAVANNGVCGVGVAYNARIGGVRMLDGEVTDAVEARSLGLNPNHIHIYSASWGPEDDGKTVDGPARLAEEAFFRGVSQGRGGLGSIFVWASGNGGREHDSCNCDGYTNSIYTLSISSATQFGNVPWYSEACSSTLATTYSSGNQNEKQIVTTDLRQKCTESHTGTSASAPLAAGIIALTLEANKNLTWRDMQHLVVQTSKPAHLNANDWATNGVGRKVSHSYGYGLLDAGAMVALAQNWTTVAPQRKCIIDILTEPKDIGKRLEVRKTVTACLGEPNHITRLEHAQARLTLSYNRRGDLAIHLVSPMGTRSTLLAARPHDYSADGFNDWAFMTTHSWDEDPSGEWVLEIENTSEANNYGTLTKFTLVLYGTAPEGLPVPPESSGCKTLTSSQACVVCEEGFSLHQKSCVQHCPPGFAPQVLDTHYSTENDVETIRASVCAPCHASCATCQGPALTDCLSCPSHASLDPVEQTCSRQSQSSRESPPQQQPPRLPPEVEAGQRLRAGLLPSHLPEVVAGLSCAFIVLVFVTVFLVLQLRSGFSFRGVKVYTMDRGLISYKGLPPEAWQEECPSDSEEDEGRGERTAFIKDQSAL

## Glucagon-like peptide-1 [GLP-1*]
[1]
  Mucosal absorption after nasal application: evidence for absorption
Furin protease
  Cleavage by the furin protease: resistant to cleavage

Source: publication PMC3929184 (Journal of controlled release : official journal of the …, 2013)
